Source: PubChem BioAssay
SKN-1 inh: inhibitors of C. elegans SKN-1; C. elegans VP596 Pgst-4::GFP/RFP ratio, acrylamide-induced, 24 h; inhibition, % at 21.8 µM; 0.49% of 360,000 active;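 active = interference check ratio from 0.5 to 1.5 plus GFP to RFP signal ratio inhibition reaching or exceeding a fixed threshold, cut at about 30% in these data, passing the limit was not always enough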
MPTP block: permeability transition pore inhibition; AID 602449; 1.4% of 360,000 active; inhibition, % at 10 µM; isolated mouse mitochondria, Ca2+ swelling absorbance, 30 min;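 active = inhibition of 50% or more, scaled per plate between neutral and stimulator controls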;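 note: 0% = DMSO wells given calcium and 100% = 1 mM EGTA wells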
ADAM17 inh: inhibitors of human ADAM17 | P78536 | recombinant ADAM17, EDANS/DABCYL FRET peptide cleavage | inhibition, % at 6.95 µM | 0.83% of 370,000 active;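 active = inhibition above the mean of compounds lying between control limits plus 3 SD, set per campaign, cut at about 8.5% in these data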;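 note: 0% = DMSO-only wells as the low control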
Target sequence (P78536 215-824 limits assumed): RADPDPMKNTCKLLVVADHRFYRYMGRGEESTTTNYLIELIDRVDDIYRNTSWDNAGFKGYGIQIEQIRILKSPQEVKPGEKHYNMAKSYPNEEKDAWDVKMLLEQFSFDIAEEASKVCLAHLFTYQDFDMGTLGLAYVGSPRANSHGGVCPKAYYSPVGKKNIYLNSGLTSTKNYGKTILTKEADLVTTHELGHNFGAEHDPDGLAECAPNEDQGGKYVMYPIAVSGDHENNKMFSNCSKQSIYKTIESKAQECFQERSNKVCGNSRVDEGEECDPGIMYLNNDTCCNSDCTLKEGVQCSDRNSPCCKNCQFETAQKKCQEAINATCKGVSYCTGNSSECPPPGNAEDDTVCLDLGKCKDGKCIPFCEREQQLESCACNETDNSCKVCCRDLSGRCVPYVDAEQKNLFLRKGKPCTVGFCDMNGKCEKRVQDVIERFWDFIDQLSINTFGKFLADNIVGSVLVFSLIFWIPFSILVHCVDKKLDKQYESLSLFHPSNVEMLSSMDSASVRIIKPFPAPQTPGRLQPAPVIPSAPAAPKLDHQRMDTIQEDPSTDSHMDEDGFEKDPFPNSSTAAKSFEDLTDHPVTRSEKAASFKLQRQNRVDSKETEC
ADAM10 inh: inhibits human ADAM10 | O14672 | inhibition, % at 7 µM | AID 720582 | recombinant ADAM10, EDANS/DABCYL FRET peptide cleavage, 3 h | 0.62% of 370,000 active;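 active = inhibition above a per-campaign cutoff equal to the mean of compounds falling between control-based bounds plus 3 SD, cut at about 20% in these data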;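 note: 0% = DMSO wells while the 100% control is not disclosed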
NR3A LBD binder: modulates the human NR3A ligand-binding domain; NR3A LBD differential scanning fluorimetry, Tm shift; 0% = protein alone, 100% = glycine-bound protein; Tm shift relative to glycine control, % at 25 µM; 2.5% of 340,000 active;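 active = melting temperature shift of at least 10% of the positive control shift, at one fixed dose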
MT1-MMP act inh: inhibitors of human MT1-MMP activation; P50281; HT1080 RFP-PRO-GFP cells, GFP/RFP ratio fluorescence, overnight; percent of plate control window, DMSO zero; GFP/RFP ratio change, % at 20 µM; 0.061% of 360,000 active;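 active = GFP/RFP ratio change of at least 30% with cell ATP level not reduced by more than half and red fluorescence within 50% of control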
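Assay system – RFP-PRO-GFP reporter HT1080 cells · Compound dosing – single dose of 20 µM compound, 1% DMSO final · Incubation – overnight compound exposure at 37 °C · Measure – GFP/RFP fluorescence ratio · Benchmarks – DMSO wells and RFP-L50D-GFP cells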
MPTP counter: Rhodamine 123 counter-screen of mitochondrial pore hits. AID 624504. isolated mitochondria, membrane potential, Rhodamine 123 fluorescence. inhibition, % at 10 µM. 78% of 5,000 active. shares compounds with MPTP block; in the data active = inhibition above about 22%;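 note: 0% = DMSO vehicle and 100% = positive control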
MPTP abs DR: MPTP inhibition, dose response swelling confirmation; shares compounds with MPTP block; isolated mitochondria swelling, absorbance; IC50, µM; 58% of 780 active; in the data active = IC50 below about 20 µM
MPTP counter DR: MPTP inhibitor counter-screen activity, dose response; shares compounds with MPTP block; isolated mitochondria counterscreen, fluorescence read-out; IC50, µM; 49% of 780 active; in the data active = IC50 below about 80 µM
* = called active by the depositor; i = inactive; / = no result given. In the library only some 4.7% were active in any assay of this set; here they are far more common.

SMILES	SKN-1 inh	MPTP block	ADAM17 inh	ADAM10 inh	NR3A LBD binder	MT1-MMP act inh	MPTP counter	others
COc1ccccc1Nc1ncnc2c1cnn2-c1cccc(C)c1	-1	0	1	3	0	-3	/
CCOC(=O)c1ccc(NC(=S)NCCc2ccccc2F)cc1	8	78*	4	9	11*	3	89*
Cc1ccc(CSc2ncnc3ccccc23)cc1	12	0	-1	-10	1	-6	/
COc1cccc(NC(=O)Nc2nnc(COCCO)s2)c1	-2	0	-8	-11	/	-8	/
CC1CCN(CCCNC(=O)c2ccc3c(=O)n(Cc4ccc(Cl)cc4)c(=S)[nH]c3c2)CC1	9	95*	-7	-2	-7	-2	-22
CCN(CC)c1ccc(C=C2SC(=S)NC2=O)cc1	69	64*	4	-5	-8	-23	78*
O=C(c1cc(COc2ccc(F)cc2Cl)on1)N1CCC(c2ccncc2)CC1	9	30	-2	3	-1	-7	/
O=C(Nc1cccc(NC(=O)c2cncc(Br)c2)c1)c1cncc(Br)c1	-7	0	-5	-2	-2	4	/
Cc1ccc(NC(=O)Nc2ccccc2)cc1[N+](=O)[O-]	17	77*	0	0	13*	4	101*
CCOC(=O)c1ccc(NC(=S)N2CCCC(C)C2)cc1 (configuration not stated)	7	0	-4	-5	1	-3	/
CC(OC(=O)c1ccccc1C(=O)O)c1ccccc1 (configuration not stated)	11	-1	-5	-8	0	1	/
Cc1ccc(C(CNS(=O)(=O)c2ccc(Br)cc2)N2CCN(C)CC2)cc1 (configuration not stated)	22	78*	0	-2	0	-4	-16	MPTP abs DR=13*;MPTP counter DR=>80
Cc1ccc(S(=O)(=O)N2CCN(c3ncnc4sccc34)CC2)cc1	9	82*	-1	6	-26	-8	85*
C=CCOc1ccc(CN(C)C(=O)C2CCCO2)cc1 (configuration not stated)	4	0	-1	8	1	/	/
O=C1NC(=S)S/C1=C\c1cccc([N+](=O)[O-])c1	5	82*	1	-21	12*	-8	95*
CC(C)Oc1cccc(C(=O)NC(=S)Nc2cccc(C(F)(F)F)c2)c1	-1	2	-5	-1	-4	1	/
COC(=O)C(C(=O)OC)c1ccccc1NS(=O)(=O)c1ccc(C)cc1	6	1	5	-2	/	-1	/
O=C(O)c1ccc(CSc2nnc(-c3ccc(Cl)cc3)o2)cc1	-1	0	-1	9	-2	5	/
CCCCNc1nc(NCc2ccccc2)nc2ccccc12	17	78*	-26	-82	/	0	118*
CCCn1c(SCC(=O)Nc2nc3ccccc3s2)nc2c1c(=O)n(C)c(=O)n2C	4	85*	-3	-4	3	-6	0	MPTP abs DR=19*;MPTP counter DR=14*
CCCC1=NN2C(=N)/C(=C\c3cc(C)n(-c4cccc(C)c4)c3C)C(=O)N=C2S1	11	52*	-4	-8	-16	-21	5	MPTP abs DR=i;MPTP counter DR=>80
CCOc1ccc(NC(=O)Cn2nnc(-c3ccccc3NC(=O)C3CC3)n2)cc1	7	2	-4	3	-5	-7	/
c1ccc(-c2cc3nc(NCC4CC4)nc(NCC4CCCCC4)c3s2)cc1	-4	75*	-5	-34	/	6	97*
CCc1ccc(Nc2cc(C(=O)NCCCN3CCOCC3)c3ccccc3n2)cc1	-2	52*	2	-3	-6	3	-25	MPTP abs DR=i;MPTP counter DR=>80
Cc1ncoc1C(=O)Nc1ncc([N+](=O)[O-])s1	-17	-1	8	-1	2	-5	/
SMILES	SKN-1 inh	MPTP block	ADAM17 inh	ADAM10 inh	NR3A LBD binder	MT1-MMP act inh	MPTP counter	others
COc1ccc(-c2nc(SCC(=O)NC3CCCC3)c(-c3ccc(OC)cc3)[nH]2)cc1	1	1	-4	-20	-11	/	/
CCn1c(C)nc([N+](=O)[O-])c1Sc1ccc(F)cc1	4	77*	2	-5	-1	1	-1	MPTP abs DR=>100;MPTP counter DR=>80
O=C(COC(=O)[C@@H]1CCCN1S(=O)(=O)c1ccc(Cl)cc1)NC1CC1	27	-3	-4	3	2	0	/
CS(=O)(=O)N(CC(=O)O)c1ccc(C23CC4CC(CC(C4)C2)C3)cc1	-7	1	2	6	2	5	/
Cc1c(C)n(Cc2ccccc2)c2ncnc(Cl)c12	11	56*	5	1	0	-8	65*
NS(=O)(=O)c1ccc(NC(=S)Nc2ccc(F)c(F)c2)cc1	-5	67*	0	0	-1	4	68*
O=C(Nc1ccc(OC(F)(F)F)cc1)N1CCc2nc(NCc3cccc(Oc4ccccc4)c3)ncc2C1	18	92*	-3	-13	/	7	96*
N=c1n(CCN2CCOCC2)c2ccccc2n1CC(O)COc1ccccc1 (configuration not stated)	-8	-1	-2	-2	0	-4	/
O=[N+]([O-])c1cc([N+](=O)[O-])c2cc(-c3cccnc3)[nH]c2c1	9	52*	0	2	-4	2	56*
CCOC(=O)[C@]12CCC=C1N(Cc1ccc3c(c1)OCO3)C(=O)[C@H](CC(=O)NCCCN1CCCC1=O)C2	-9	-2	-2	-12	/	8	/
COCCN(C(=O)COC(=O)CSc1ccc(Cl)cc1)c1c(N)n(CC(C)C)c(=O)[nH]c1=O	4	0	-2	-3	-1	2	/
Cn1c(=O)c2c(nc(NCCOc3ccc(F)cc3)n2C)n(C)c1=O	3	11	-2	-5	2	-3	/
Cc1cccc(CSc2ncnc3ccccc23)c1	4	0	-2	5	4	-2	/
CC(C)c1ccc(C2C3=C(CC(C)(C)CC3=O)NC3=C2C(=O)c2ccccc23)cc1 (configuration not stated)	7	84*	-2	1	-18	-24	61*
O=C(CSc1nnc(Cn2nnc3ccccc32)o1)N(Cc1ccc(F)cc1)c1ccccc1	15	85*	-1	12	2	-6	94*
N#Cc1cc(C(=O)c2cc(F)ccc2O)cn(-c2nccs2)c1=O	10	52*	-21	-61	-5	-125	86*
Cc1cc(=O)oc2ccc(OCC(=O)N(Cc3ccc(F)cc3)Cc3ccco3)cc12	-9	0	-26	-73	0	-5	/
CC(Cc1cccs1)NC(=O)Nc1ccc([N+](=O)[O-])cc1 (configuration not stated)	3	86*	5	15	-5	-1	91*
